Assay results published in ChEMBL document CHEMBL2176995, “An oral sphingosine 1-phosphate receptor 1 (S1P(1)) antagonist prodrug with efficacy in vivo: discovery, synthesis, and evaluation” (J Med Chem, 2012).
≈ marks a conversion by molar mass, not a printed value. Calls of active or inactive are those of the source. The rule behind the calls is not given here.

Legend:
[1] = target: T1, Sphingosine 1-phosphate receptor 1 (Homo sapiens, UniProt P21453); assay: Antagonist activity at human S1P1R receptor expressed in CHO cell membranes by [35S]GTPgamma binding assay; format: functional
In short: (§1)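 Membranes from CHO clones stably expressing human S1P1 (1−5 μg/well), with S1P2–S1P5 handled comparably. Compound preincubated 15 min, then S1P (4 nM final) and GTPγ³⁵S (0.2 nM final) added. Shaken 120 min at room temperature, then SPA counting. Eight concentrations in duplicate; IC₅₀ from curve fit, mean of ≥3 determinations ± SEM.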

Rattus norvegicus [2] = assay: Increase in allograft survival in stringent Dark Agouti to Lewis rat heterotopic vascular heart allotransplantation model assessed as allograft mean survival time at 10 mg/kg, po bid (reference value: 6 days); format: functional
In short: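 Hearts from DA donors were transplanted into Lewis recipients, with dosing starting 3 days pre-transplant. The PKC inhibitor was given po b.i.d., mixed in D-glucose and dissolved in PEG400, distilled water and 0.1 M aqueous HCl. Vehicle controls were dosed po b.i.d. Endpoint was graft survival to rejection or predefined termination, reported as median days. Histology used H&E and trichrome with acute rejection scoring.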

Rattus norvegicus [3] = assay: Reduction in peripheral blood lymphocytes in Lewis rat assessed as remaining circulating lymphocytes level at 100 mg/kg, po administered as single dose measured 14 to 48 hrs post dose by automated hematology analyzer
[4] = Solubility in pH 6.8 buffer; format: physicochemical
Rattus norvegicus [5] = assay: Reduction in peripheral blood lymphocytes in Lewis rat assessed as remaining circulating lymphocytes level at 30 mg/kg, po administered as single dose measured 24 hrs post dose by automated hematology analyzer; format: functional
In short: (§2)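 Male Lewis rats receive a single oral dose of compound or vehicle, freshly made in 30% PEG200/buffer. Blood (<200 μL) is drawn by sublingual puncture under isoflurane 5% v/v at baseline and later time points. Lymphocytes are counted on an automated hematology analyzer, and each animal's change is expressed as percent of its own pre-treatment baseline.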

Rattus norvegicus [6] = assay: Reduction in peripheral blood lymphocytes in Lewis rat assessed as remaining circulating lymphocytes level at 30 mg/kg, po administered as single dose measured 14 hrs post dose by automated hematology analyzer; format: functional; in short: as §2
Rattus norvegicus [7] = assay: Reduction in peripheral blood lymphocytes in Lewis rat assessed as remaining circulating lymphocytes level at 100 mg/kg, po administered as single dose measured 14 hrs post dose by automated hematology analyzer; format: functional; in short: as §2
Rattus norvegicus [8] = assay: Reduction in peripheral blood lymphocytes in Lewis rat assessed as remaining circulating lymphocytes level at 100 mg/kg, po administered as single dose measured 8 hrs post dose by automated hematology analyzer; format: functional; in short: as §2
Rattus norvegicus [9] = assay: Reduction in peripheral blood lymphocytes in Lewis rat assessed as remaining circulating lymphocytes level at 100 mg/kg, po administered as single dose measured 12 hrs post dose by automated hematology analyzer; format: functional; in short: as §2
Rattus norvegicus [10] = assay: Increase in allograft survival in stringent Dark Agouti to Lewis rat heterotopic vascular heart allotransplantation model assessed as allograft mean survival time at 0.1 mg/kg, po qd co-treated with 0.3 mg/kg, qd everolimus; format: functional
Rattus norvegicus [11] = assay: Increase in allograft survival in stringent Dark Agouti to Lewis rat heterotopic vascular heart allotransplantation model assessed as allograft mean survival time at 0.1 mg/kg, po qd co-treated with 10 mg/kg, po bid sotrastaurin; format: functional
Rattus norvegicus [12] = assay: Increase in allograft survival in stringent Dark Agouti to Lewis rat heterotopic vascular heart allotransplantation model assessed as allograft mean survival time at 0.3 mg/kg, po qd (reference value: 6 days); format: functional
[13] = target: T2, Sphingosine 1-phosphate receptor 5 (Homo sapiens, UniProt Q9H228); assay: Agonist activity at human S1P5R receptor expressed in CHO cell membranes by [35S]GTPgamma binding assay; format: functional
[14] = target: T3, Sphingosine 1-phosphate receptor 4 (Homo sapiens, UniProt O95977); assay: Agonist activity at human S1P4R receptor expressed in CHO cell membranes by [35S]GTPgamma binding assay; format: functional
T3 sequence (O95977 whole entry): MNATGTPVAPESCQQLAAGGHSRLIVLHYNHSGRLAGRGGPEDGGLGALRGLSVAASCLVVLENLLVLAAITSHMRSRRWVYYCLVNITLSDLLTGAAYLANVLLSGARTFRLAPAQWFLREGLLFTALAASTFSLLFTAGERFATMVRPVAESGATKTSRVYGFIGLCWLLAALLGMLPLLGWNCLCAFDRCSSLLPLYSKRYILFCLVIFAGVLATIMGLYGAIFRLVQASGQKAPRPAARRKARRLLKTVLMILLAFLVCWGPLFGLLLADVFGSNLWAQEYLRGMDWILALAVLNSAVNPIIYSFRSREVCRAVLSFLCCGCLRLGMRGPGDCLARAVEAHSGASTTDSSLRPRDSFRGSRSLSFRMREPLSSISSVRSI

[15] = target: T4, Sphingosine 1-phosphate receptor 3 (Homo sapiens, UniProt Q99500); assay: Agonist activity at human S1P3R receptor expressed in CHO cell membranes by [35S]GTPgamma binding assay; format: functional
[16] = target: T5, Sphingosine 1-phosphate receptor 2 (Homo sapiens, UniProt O95136); assay: Agonist activity at human S1P2R receptor expressed in CHO cell membranes by [35S]GTPgamma binding assay; format: functional
[17] = target: T1, Sphingosine 1-phosphate receptor 1; assay: Agonist activity at human S1P1R receptor expressed in CHO cell membranes by [35S]GTPgamma binding assay; format: functional
[18] = target: T2, Sphingosine 1-phosphate receptor 5; assay: Antagonist activity at human S1P5R receptor expressed in CHO cell membranes by [35S]GTPgamma binding assay; format: functional; in short: as §1
[19] = target: T3, Sphingosine 1-phosphate receptor 4; assay: Antagonist activity at human S1P4R receptor expressed in CHO cell membranes by [35S]GTPgamma binding assay; format: functional; in short: as §1
[20] = target: T4, Sphingosine 1-phosphate receptor 3; assay: Antagonist activity at human S1P3R receptor expressed in CHO cell membranes by [35S]GTPgamma binding assay; format: functional; in short: as §1
[21] = target: T5, Sphingosine 1-phosphate receptor 2; assay: Antagonist activity at human S1P2R receptor expressed in CHO cell membranes by [35S]GTPgamma binding assay; format: functional; in short: as §1
[22] = target: T1, Sphingosine 1-phosphate receptor 1; assay: Competitive binding affinity to human S1P1R receptor expressed in CHO cell membranes by Schild plot analysis
Rattus norvegicus [23] = assay: Reduction in peripheral blood lymphocytes in Lewis rat assessed as remaining circulating lymphocytes level at 100 mg/kg, po administered as single dose measured 24 hrs post dose by automated hematology analyzer; format: functional; in short: as §2

T1 sequence (P21453 whole entry): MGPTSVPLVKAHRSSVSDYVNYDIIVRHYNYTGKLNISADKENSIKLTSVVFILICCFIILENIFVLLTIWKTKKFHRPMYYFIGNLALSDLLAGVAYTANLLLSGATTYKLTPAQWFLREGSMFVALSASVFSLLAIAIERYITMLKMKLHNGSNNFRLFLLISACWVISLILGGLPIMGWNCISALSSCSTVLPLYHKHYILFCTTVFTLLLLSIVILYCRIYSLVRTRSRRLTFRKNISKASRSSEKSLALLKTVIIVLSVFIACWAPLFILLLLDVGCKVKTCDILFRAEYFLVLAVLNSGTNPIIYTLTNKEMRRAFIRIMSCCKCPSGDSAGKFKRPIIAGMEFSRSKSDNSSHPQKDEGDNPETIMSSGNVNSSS
T4 sequence (Q99500 whole entry): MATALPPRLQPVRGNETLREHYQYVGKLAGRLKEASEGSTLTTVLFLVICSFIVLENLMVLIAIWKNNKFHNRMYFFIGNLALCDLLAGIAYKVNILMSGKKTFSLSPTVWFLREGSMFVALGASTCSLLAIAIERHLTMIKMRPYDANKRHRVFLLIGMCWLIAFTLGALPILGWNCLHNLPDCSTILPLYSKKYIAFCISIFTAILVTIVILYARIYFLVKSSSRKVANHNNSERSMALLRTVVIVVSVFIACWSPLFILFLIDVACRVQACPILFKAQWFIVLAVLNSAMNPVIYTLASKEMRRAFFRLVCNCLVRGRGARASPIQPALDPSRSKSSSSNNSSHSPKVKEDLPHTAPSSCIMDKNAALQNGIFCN
T2 sequence (Q9H228 whole entry): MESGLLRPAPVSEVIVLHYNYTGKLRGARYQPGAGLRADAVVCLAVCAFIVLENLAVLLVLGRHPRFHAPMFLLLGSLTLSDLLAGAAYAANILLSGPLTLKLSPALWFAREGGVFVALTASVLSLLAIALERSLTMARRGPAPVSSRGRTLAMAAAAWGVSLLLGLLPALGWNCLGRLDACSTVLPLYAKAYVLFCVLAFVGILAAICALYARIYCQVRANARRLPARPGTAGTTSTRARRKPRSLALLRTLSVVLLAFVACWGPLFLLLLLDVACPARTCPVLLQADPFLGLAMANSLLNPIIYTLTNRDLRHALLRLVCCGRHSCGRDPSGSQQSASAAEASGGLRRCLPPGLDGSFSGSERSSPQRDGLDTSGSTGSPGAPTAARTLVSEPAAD
T5 sequence (O95136 whole entry): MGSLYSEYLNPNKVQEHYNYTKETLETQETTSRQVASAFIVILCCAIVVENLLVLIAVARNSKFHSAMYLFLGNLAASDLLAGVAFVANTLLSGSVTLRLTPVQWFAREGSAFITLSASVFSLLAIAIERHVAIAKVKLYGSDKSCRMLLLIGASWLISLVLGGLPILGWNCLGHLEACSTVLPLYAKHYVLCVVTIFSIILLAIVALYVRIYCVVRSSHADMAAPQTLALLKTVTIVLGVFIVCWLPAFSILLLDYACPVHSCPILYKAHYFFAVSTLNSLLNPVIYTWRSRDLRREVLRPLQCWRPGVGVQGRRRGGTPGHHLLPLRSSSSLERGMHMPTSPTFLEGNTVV

Cc1cc(S(=O)(=O)Nc2cccc(-c3cc(C)c(C(=O)N[C@@H](CCN(C)C)C(=O)O)c(C)c3)c2)c(C)cc1Cl
IC50 [1]: 12 nM

CN1CCN(c2nc(C3=C(c4c[nH]c5ccccc45)C(=O)NC3=O)c3ccccc3n2)CC1 [SOTRASTAURIN]
MST (Rattus norvegicus [2]): 7 days

Cc1cc(S(=O)(=O)Nc2cccc(-c3cc(C)c(C(=O)N[C@H]4CCNC4=O)c(C)c3)c2)c(C)cc1Cl
Activity (Rattus norvegicus [3]): inactive

Cc1cc(S(=O)(=O)Nc2cccc(-c3cc(C)c(C(=O)N[C@@H](CCN)C(=O)O)c(C)c3)c2)c(C)cc1Cl
IC50 [1]: 2.1 nM

Cc1cc(S(=O)(=O)Nc2cccc(-c3cc(C)c(C(=O)N(C)[C@@H](C)C(=O)OCCN(C)C)c(C)c3)c2)c(C)cc1Cl
solubility [4]: 15 µM (≈ 9 µg/mL)
Activity (Rattus norvegicus [5]): 49%
Activity (Rattus norvegicus [6]): 25%

COC(=O)[C@H](C)N(C)C(=O)c1c(C)cc(-c2cccc(NS(=O)(=O)c3cc(C)c(Cl)cc3C)c2)cc1C
Activity (Rattus norvegicus [7]): 21%
solubility [4]: < 4 µM

Cc1cc(S(=O)(=O)Nc2cccc(-c3cc(C)c(C(=O)N(C)[C@@H](CN(C)C)C(=O)O)c(C)c3)c2)c(C)cc1Cl
IC50 [1]: 8.4 nM

CCOC(=O)[C@H](CCN(C)C)N(C)C(=O)c1c(C)cc(-c2cccc(NS(=O)(=O)c3cc(C)c(Cl)cc3C)c2)cc1C
solubility [4]: < 4 µM
Activity (Rattus norvegicus [5]): 48%
Activity (Rattus norvegicus [6]): 28%

Cc1cc(S(=O)(=O)Nc2cccc(-c3cc(C)c(C(=O)N[C@@H](C)C(=O)O)c(C)c3)c2)c(C)cc1Cl
Activity (Rattus norvegicus [8]): 20%
IC50 [1]: 2.6 nM

COC(=O)[C@H](CCN)NC(=O)c1c(C)cc(-c2cccc(NS(=O)(=O)c3cc(C)c(Cl)cc3C)c2)cc1C
Activity (Rattus norvegicus [7]): 76%

COC(=O)[C@H](C)NC(=O)c1c(C)cc(-c2cccc(NS(=O)(=O)c3cc(C)c(Cl)cc3C)c2)cc1C
Activity (Rattus norvegicus [7]): 24%

Cc1cc(S(=O)(=O)Nc2cccc(-c3cc(C)c(C(=O)N(C)[C@@H](C)C(=O)O)c(C)c3)c2)c(C)cc1Cl
Activity (Rattus norvegicus [9]): 19%
IC50 [1]: 6.1 nM

COC(=O)[C@@H](CCN(C)C)N(C)C(=O)c1c(C)cc(-c2cccc(NS(=O)(=O)c3cc(C)c(Cl)cc3C)c2)cc1C
Activity (Rattus norvegicus [6]): 67%

Cc1cc(S(=O)(=O)Nc2cccc(-c3cc(C)c(C(=O)N(C)[C@H](CCN(C)C)C(=O)O)c(C)c3)c2)c(C)cc1Cl
IC50 [1]: 20 nM

COC(=O)[C@H](CN(C)C)N(C)C(=O)c1c(C)cc(-c2cccc(NS(=O)(=O)c3cc(C)c(Cl)cc3C)c2)cc1C
Activity (Rattus norvegicus [7]): 37%
solubility [4]: < 4 µM

CCCCCCCCc1ccc(CCC(N)(CO)CO)cc1 [FINGOLIMOD]
MST (Rattus norvegicus [10]): 38 days
MST (Rattus norvegicus [11]): >68.5 days

CO[C@H]1C[C@@H]2CC[C@@H](C)[C@@](O)(O2)C(=O)C(=O)N2CCCC[C@H]2C(=O)O[C@H]([C@H](C)C[C@@H]2CC[C@@H](OCCO)[C@H](OC)C2)CC(=O)[C@H](C)/C=C(\C)[C@@H](O)[C@@H](OC)C(=O)[C@H](C)C[C@H](C)/C=C/C=C/C=C/1C [EVEROLIMUS]
MST (Rattus norvegicus [12]): 7 days

Cc1cc(S(=O)(=O)Nc2cccc(-c3cc(C)c(C(=O)N(C)[C@@H](CCN(C)C)C(=O)O)c(C)c3)c2)c(C)cc1Cl
IC50 [1]: 3.4 nM
EC50 [13]: > 10000 nM
EC50 [14]: 1200 nM
EC50 [15]: > 10000 nM
EC50 [16]: > 10000 nM
EC50 [17]: > 10000 nM
IC50 [18]: 978 nM
IC50 [19]: > 10000 nM
IC50 [20]: 802 nM
IC50 [21]: > 10000 nM
Kd [22]: 0.67 nM

COC(=O)[C@H](CCN(C)C)NC(=O)c1c(C)cc(-c2cccc(NS(=O)(=O)c3cc(C)c(Cl)cc3C)c2)cc1C
Activity (Rattus norvegicus [7]): 15%
Activity (Rattus norvegicus [23]): 24%
